For one data set, the target named is D(1B) dopamine receptor (Homo sapiens, UniProt P21918). As to the kind of experiment: Displacement of [3H] SCH23390 from D5 receptor (unknown origin).
Data set [1] addresses Beta-2 adrenergic receptor (Homo sapiens, UniProt P07550). As to the kind of experiment: Displacement of [3H] CGP12177 from beta2 adrenergic receptor (unknown origin).
Data set [2] concerns the target Beta-1 adrenergic receptor (Homo sapiens, UniProt P08588). As to the kind of experiment: Displacement of [3H] CGP12177 from beta1 adrenergic receptor (unknown origin). A general note: In a radioligand displacement assay an active substance lowers the binding of a labelled ligand.
In data set [3] the target is T1, Alpha-1A adrenergic receptor (Homo sapiens, UniProt P35348).
T1 sequence (P35348 whole entry): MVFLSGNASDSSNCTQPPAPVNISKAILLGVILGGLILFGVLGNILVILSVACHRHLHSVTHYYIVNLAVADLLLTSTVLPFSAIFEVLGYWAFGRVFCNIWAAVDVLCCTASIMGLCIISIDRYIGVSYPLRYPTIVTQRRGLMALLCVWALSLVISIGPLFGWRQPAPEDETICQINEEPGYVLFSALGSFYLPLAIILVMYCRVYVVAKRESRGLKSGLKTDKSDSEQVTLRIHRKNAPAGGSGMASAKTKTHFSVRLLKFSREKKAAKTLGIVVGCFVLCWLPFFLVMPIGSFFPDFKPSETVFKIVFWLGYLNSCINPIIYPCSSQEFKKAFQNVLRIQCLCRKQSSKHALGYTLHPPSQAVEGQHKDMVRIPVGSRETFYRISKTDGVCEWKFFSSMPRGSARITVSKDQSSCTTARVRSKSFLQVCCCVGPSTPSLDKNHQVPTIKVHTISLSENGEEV
As to the kind of experiment: Displacement of [3H] prazosin from alpha1A adrenergic receptor (unknown origin).

Data set [4] concerns the target T2, Alpha-1A adrenergic receptor (Homo sapiens) (UniProt P35348).
T2 sequence (whole entry): T1 sequence (P35348 whole entry)
As to the kind of experiment: Antagonist activity at human alpha1A adrenergic receptor expressed in HEK293T cells assessed as accumulation of inositol monophosphate using d2-labelled IP1 conjugate incubated for 60 mins by HTRF assay. The data set is classed as functional, cell-based. (Time-resolved FRET reads energy transfer from a long-lived donor to a nearby acceptor.)

For a further data set, the target named is D(3) dopamine receptor (Homo sapiens, UniProt P35462). As to the kind of experiment: Displacement of [3H] Spiperone from human D3 receptor expressed in CHO cells by competitive radioligand binding assay. The format is cell-based.
D(3) dopamine receptor, sequence (P35462 whole entry): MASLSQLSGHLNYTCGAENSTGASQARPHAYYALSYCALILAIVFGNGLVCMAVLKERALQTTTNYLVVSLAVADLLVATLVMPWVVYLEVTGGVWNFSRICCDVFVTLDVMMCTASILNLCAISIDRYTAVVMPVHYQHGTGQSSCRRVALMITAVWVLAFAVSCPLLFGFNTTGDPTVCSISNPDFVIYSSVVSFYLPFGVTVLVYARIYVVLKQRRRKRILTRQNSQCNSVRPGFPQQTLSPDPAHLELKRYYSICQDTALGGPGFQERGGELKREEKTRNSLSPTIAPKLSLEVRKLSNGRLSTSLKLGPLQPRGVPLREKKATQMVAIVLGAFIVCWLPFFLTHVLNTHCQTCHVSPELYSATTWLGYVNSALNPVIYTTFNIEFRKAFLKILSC
A short description of data set [5]: Drug metabolism in Sprague-Dawley rat liver microsomes assessed as metabolite formation at 20 uM measured after 120 mins in presence of NADPH by LC-ESI-MS analysis. The format is ADME, Microsome. As to conditions: 2 h. Background: Liver microsomes are a subcellular fraction often used to study metabolism.
For data set [6], the target named is Delta-type opioid receptor (Homo sapiens, UniProt P41143). As to the kind of experiment: Displacement of [3H] diprenorphine from delta opioid receptor (unknown origin).
Delta-type opioid receptor, sequence (P41143 whole entry): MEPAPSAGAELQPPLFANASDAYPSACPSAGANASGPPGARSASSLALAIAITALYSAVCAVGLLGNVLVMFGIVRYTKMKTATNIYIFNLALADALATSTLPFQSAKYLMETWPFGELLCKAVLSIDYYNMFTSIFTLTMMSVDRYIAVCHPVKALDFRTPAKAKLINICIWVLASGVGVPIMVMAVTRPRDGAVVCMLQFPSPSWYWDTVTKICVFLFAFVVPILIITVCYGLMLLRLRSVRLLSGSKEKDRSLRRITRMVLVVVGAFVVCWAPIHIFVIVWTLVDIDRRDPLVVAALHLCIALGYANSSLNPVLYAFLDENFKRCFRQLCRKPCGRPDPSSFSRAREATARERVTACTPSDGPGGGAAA
Data set [7] in a line: Drug metabolism in Sprague-Dawley rat liver microsomes assessed as unchanged remaining parent compound at 20 uM measured after 120 mins in presence of NADPH by LC-ESI-MS analysis. The format is ADME, Microsome. To be noted: read-out: Drug metabolism.
In the next data set the target is D(1A) dopamine receptor (Homo sapiens, UniProt P21728). As to the kind of experiment: Displacement of [3H] SCH23390 from D1 receptor (unknown origin).
D(1A) dopamine receptor, sequence (P21728 whole entry): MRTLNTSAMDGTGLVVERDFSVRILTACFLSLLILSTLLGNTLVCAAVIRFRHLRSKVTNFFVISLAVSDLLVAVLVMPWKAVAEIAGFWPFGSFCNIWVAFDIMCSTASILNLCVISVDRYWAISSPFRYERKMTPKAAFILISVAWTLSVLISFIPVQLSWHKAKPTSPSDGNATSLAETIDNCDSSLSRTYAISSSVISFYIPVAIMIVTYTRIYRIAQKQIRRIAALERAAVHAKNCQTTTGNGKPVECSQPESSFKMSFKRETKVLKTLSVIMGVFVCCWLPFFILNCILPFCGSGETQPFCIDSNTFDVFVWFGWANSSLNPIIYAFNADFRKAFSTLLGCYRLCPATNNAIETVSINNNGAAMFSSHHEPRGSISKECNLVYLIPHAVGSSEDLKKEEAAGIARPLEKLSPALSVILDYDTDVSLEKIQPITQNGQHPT
The target of data set [8] is T3, Muscarinic acetylcholine receptor M1 (Homo sapiens, UniProt P11229).
T3 sequence (P11229 whole entry): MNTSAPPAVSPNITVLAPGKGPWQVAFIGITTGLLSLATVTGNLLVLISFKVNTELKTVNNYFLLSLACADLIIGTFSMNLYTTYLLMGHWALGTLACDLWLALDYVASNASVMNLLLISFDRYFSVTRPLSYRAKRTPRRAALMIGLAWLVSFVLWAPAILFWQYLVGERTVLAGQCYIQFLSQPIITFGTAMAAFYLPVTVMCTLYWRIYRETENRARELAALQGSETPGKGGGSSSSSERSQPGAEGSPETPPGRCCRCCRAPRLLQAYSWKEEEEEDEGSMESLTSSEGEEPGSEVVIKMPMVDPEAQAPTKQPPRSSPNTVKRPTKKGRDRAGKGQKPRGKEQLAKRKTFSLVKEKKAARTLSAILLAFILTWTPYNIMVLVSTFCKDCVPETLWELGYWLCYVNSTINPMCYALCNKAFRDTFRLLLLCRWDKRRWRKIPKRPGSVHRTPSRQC
As to the kind of experiment: Displacement of [3H] NMS from muscarinic M1 receptor (unknown origin). An outline of the steps:
(§1)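 Radioligand competition binding; Ki given as mean ± SD from two individual experiments, each run in triplicate.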

The target of data set [9] is T4, Muscarinic acetylcholine receptor M2 (Homo sapiens, UniProt P08172).
T4 sequence (P08172 whole entry): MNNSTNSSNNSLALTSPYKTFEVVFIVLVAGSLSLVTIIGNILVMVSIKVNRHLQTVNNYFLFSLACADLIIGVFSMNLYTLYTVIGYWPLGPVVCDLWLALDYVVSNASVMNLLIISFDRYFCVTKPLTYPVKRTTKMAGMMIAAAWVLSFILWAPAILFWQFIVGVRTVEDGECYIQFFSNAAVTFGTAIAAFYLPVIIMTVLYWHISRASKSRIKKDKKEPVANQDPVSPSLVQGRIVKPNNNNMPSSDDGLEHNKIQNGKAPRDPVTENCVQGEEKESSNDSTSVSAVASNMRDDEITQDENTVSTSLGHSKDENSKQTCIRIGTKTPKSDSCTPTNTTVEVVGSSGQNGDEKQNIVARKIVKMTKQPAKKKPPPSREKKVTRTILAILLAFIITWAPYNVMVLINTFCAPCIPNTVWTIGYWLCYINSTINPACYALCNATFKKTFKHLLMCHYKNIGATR
As to the kind of experiment: Displacement of [3H] NMS from muscarinic M2 receptor (unknown origin). In a few lines: as §1

The target of data set [10] is 5-hydroxytryptamine receptor 2A (Homo sapiens, UniProt P28223). As to the kind of experiment: Displacement of [3H] Ketanserin from 5HT2A receptor (unknown origin).
5-hydroxytryptamine receptor 2A, sequence (P28223 whole entry): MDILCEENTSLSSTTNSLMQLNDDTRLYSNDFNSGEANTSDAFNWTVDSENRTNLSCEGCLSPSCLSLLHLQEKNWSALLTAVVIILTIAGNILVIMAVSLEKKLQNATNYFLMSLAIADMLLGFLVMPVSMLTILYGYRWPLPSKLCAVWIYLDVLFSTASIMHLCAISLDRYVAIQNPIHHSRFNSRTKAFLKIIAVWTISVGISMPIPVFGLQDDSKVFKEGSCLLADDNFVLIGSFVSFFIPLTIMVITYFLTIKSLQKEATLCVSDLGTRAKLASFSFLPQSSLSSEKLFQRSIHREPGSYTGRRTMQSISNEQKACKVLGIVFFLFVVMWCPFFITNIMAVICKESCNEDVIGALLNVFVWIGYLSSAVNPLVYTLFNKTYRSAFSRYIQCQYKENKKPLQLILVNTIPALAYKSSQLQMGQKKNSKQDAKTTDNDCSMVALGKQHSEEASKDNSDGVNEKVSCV
For data set [11], the target named is T5, Alpha-2A adrenergic receptor (Homo sapiens, UniProt P08913).
T5 sequence (P08913 whole entry): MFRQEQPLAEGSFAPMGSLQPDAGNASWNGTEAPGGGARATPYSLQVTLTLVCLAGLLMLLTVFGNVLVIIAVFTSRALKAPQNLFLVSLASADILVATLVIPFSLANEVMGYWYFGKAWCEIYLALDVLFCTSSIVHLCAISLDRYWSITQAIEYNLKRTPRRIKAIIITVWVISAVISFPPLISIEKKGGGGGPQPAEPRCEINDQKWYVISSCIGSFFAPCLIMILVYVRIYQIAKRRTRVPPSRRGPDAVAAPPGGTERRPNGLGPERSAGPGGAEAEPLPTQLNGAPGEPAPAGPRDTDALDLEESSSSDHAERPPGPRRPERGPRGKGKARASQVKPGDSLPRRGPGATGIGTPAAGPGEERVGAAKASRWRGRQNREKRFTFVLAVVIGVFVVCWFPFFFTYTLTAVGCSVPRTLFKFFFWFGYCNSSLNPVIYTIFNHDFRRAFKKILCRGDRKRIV
As to the kind of experiment: Displacement of [3H] RX821002 from alpha2A adrenergic receptor (unknown origin).

Data set [12] concerns the target Muscarinic acetylcholine receptor M3 (Homo sapiens, UniProt P20309). As to the kind of experiment: Displacement of [3H] NMS from muscarinic M3 receptor (unknown origin). An outline of the steps:
as §1

The next data set addresses Mu-type opioid receptor (Homo sapiens, UniProt P35372). As to the kind of experiment: Displacement of [3H] diprenorphine from mu opioid receptor (unknown origin). An outline of the steps: as §1
In data set [13] the target is T6, D(2) dopamine receptor (Homo sapiens, UniProt P14416). As to the kind of experiment: Displacement of [3H] Spiperone from human D2L receptor expressed in CHO cells by competitive radioligand binding assay. The data set is classed as cell-based.
T6 sequence (P14416 whole entry): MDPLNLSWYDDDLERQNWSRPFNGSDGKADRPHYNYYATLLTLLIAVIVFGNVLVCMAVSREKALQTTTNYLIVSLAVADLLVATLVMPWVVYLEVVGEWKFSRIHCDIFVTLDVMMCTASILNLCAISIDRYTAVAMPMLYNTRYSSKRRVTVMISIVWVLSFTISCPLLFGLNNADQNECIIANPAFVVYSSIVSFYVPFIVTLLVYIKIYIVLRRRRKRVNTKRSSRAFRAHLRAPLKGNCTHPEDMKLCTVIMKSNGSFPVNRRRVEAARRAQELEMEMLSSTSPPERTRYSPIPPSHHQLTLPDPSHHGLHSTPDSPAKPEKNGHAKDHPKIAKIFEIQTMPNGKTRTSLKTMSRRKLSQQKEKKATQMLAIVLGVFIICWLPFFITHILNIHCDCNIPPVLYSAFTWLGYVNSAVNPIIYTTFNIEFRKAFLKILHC
In data set [14] the target is T6, D(2) dopamine receptor. As to the kind of experiment: Displacement of [3H] Spiperone from human D2S receptor expressed in CHO cells by competitive radioligand binding assay. The format is cell-based.
The target of data set [15] is T7, 5-hydroxytryptamine receptor 1A (Homo sapiens, UniProt P08908).
T7 sequence (P08908 whole entry): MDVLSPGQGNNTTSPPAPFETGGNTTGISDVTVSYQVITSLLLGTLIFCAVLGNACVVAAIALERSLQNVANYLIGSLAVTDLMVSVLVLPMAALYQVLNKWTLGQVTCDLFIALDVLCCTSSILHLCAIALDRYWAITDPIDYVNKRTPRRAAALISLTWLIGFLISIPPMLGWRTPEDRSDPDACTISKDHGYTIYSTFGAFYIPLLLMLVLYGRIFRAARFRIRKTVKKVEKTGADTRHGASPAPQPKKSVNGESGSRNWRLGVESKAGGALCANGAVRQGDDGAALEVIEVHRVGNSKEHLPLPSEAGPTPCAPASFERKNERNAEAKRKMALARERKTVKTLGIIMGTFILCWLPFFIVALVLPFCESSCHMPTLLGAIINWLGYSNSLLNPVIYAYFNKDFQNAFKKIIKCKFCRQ
As to the kind of experiment: Displacement of [3H] WAY100635 from 5HT1A receptor (unknown origin). In a few lines:
as §1

In data set [16] the target is Kappa-type opioid receptor (Homo sapiens, UniProt P41145). As to the kind of experiment: Displacement of [3H] diprenorphine from kappa opioid receptor (unknown origin). An outline of the steps:
as §1

Active and inactive are the calls of the source. No cut-off for these calls is given here.

Kappa-type opioid receptor, sequence (P41145 whole entry): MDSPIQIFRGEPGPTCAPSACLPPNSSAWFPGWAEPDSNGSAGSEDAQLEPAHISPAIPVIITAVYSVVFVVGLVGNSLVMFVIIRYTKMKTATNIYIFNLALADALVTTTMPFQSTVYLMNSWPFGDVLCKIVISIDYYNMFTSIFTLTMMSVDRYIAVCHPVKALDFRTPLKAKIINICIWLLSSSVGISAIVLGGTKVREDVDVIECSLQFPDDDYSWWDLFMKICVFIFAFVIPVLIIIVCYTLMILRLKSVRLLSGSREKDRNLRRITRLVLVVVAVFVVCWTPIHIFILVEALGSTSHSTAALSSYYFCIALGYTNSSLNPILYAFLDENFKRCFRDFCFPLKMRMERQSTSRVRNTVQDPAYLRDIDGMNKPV
Beta-1 adrenergic receptor, sequence (P08588 whole entry): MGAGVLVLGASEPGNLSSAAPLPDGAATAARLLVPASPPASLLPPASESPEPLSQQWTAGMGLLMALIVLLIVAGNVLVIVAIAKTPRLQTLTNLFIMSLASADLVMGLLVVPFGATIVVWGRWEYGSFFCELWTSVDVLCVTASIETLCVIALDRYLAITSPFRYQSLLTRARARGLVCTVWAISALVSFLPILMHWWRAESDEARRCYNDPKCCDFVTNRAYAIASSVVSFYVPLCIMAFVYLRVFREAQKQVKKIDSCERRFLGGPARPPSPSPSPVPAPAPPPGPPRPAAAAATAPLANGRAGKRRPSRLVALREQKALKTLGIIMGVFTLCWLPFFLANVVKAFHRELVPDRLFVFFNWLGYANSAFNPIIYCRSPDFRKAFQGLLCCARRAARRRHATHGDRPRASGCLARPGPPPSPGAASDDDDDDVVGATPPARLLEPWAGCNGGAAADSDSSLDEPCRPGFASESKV
Beta-2 adrenergic receptor, sequence (P07550 whole entry): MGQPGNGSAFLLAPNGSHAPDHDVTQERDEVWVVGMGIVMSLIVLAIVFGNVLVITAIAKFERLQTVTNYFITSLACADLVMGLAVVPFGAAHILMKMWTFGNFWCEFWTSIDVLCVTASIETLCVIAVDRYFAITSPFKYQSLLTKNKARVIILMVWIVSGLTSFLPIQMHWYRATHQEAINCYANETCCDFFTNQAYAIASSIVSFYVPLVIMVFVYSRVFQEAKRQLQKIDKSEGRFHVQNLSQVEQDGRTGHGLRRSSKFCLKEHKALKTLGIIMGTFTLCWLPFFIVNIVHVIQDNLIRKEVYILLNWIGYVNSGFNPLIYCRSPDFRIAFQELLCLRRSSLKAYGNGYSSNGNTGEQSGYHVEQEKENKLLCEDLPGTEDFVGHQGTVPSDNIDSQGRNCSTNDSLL
Mu-type opioid receptor, sequence (P35372 whole entry): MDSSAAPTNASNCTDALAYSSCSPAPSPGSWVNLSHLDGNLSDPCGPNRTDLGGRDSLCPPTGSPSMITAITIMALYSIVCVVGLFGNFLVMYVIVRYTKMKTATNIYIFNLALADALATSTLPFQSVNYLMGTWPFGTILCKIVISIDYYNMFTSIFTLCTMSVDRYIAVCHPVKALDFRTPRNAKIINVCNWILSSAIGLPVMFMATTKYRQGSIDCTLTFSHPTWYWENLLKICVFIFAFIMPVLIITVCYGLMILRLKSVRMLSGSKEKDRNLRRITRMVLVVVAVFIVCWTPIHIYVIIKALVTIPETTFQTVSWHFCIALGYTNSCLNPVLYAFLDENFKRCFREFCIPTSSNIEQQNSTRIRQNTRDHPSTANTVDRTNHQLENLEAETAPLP
Muscarinic acetylcholine receptor M3, sequence (P20309 whole entry): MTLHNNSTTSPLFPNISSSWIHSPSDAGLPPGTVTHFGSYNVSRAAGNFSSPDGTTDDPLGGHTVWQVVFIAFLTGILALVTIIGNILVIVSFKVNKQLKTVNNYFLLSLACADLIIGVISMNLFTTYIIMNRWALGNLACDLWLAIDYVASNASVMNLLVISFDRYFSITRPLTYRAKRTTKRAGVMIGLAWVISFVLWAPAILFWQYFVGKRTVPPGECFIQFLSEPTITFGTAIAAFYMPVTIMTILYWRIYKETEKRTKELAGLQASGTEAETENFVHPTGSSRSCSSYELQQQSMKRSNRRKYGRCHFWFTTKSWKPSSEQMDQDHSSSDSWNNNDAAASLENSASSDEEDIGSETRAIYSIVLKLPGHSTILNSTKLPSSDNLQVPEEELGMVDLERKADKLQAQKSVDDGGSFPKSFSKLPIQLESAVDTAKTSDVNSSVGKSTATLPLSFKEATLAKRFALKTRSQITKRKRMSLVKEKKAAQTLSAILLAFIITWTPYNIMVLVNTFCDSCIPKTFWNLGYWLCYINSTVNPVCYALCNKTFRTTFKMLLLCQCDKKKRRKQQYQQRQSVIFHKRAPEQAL
D(1B) dopamine receptor, sequence (P21918 whole entry): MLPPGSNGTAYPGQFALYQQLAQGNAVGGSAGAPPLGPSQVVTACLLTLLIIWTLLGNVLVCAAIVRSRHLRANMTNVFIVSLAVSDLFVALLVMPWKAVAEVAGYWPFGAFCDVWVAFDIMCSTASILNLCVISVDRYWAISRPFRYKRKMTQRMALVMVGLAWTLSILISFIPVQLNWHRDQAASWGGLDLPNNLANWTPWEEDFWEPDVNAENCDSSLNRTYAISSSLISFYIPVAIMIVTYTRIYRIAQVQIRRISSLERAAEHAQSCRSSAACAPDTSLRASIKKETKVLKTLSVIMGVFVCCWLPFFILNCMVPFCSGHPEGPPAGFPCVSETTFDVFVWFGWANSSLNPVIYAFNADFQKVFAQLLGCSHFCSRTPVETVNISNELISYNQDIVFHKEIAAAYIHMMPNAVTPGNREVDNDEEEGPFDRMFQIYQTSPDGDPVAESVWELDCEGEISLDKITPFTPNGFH

One may read the Ki as a dissociation constant, usually derived from enzyme kinetics or from competition with a known ligand. Higher therefore signals weaker binding. Consider `COc1ccccc1N1CCN(CCCNC(=O)NN(Cc2ccccc2)c2ccccc2)CC1`, for which the Ki on D(1B) dopamine receptor stood at 340 nM; in [1] it was 1800 nM; in data set [2] it was 13000 nM; in data set [3] it was 1.7 nM; at D(3) dopamine receptor, 170 nM; in data set [6] it was 10000 nM. In addition, the inhibition constant Ki was found to be 200 nM on D(1A) dopamine receptor; 25000 nM in [8]; 14000 nM in [9]; 65 nM in data set [10]; 400 nM in [11]; 25000 nM in [12]. Moreover, the Ki at Mu-type opioid receptor came out at 2000 nM; at D(2) dopamine receptor [13], 77 nM; at D(2) dopamine receptor [14], 73 nM; in [15], 17 nM; in data set [16] it was 3900 nM. Besides, in data set [4], the result was inactive. Also, the Drug metabolism entry in data set [5] was “Metabolite_Detected”. Moreover, the remaining at 2 h, 20 µM in data set [7] came to 10%.

The values are drawn from ChEMBL document CHEMBL4321823, “Benzyl Phenylsemicarbazides: A Chemistry-Driven Approach Leading to G Protein-Biased Dopamine D4 Receptor Agonists with High Subtype Selectivity” (J Med Chem, 2019).
